Measurements from different studies.
Protocols differ between the studies behind these lines. In brackets after ≈: the same amount, converted by molar mass.
Effect on: microbial growth

| Compound | organism | assay | system | conditions | MIC |
| --- | --- | --- | --- | --- | --- |
| C/C(=C\c1ccc(C#N)cc1)C(=O)Nc1ccc(C(=O)N[C@@H](CC(N)=O)C(=O)Nc2ccc(C(=O)Nc3ccc(C(=O)Nc4ccc(C(=O)O)cc4)c(O)c3OC(C)C)cc2)cc1 | Citrobacter freundii |  | DSM30039 |  | 0.06 µg/mL (≈ 0.0704 µM) |
| O=[N+]([O-])c1ccc(-c2nc(-c3ccc(Oc4ccccc4)cc3)no2)cc1 | Enterococcus faecium | broth dilution |  | 24 h | > 32 µg/mL |
| O=C(O)c1cccc(-n2c(/C=C/c3ccc(F)cc3)nc3ccncc3c2=O)c1 | Enterococcus faecium | broth dilution | NCTC7171 |  | > 128 µg/mL |
| CC(C)Oc1c(-n2cc(-c3ccc(NC(=O)C(CC(N)=O)NC(=O)c4ccc(NC(=O)c5ccc(C#N)cc5)cc4)cc3)nn2)ccc(C(=O)Nc2ccc(C(=O)O)cc2)c1O (stereo not drawn) | Citrobacter freundii |  | DSM30039 |  | 0.5 µg/mL (≈ 0.598 µM) |
| COCCNc1ccc(-c2nc(-c3ccc(Oc4ccccc4)cc3)no2)cc1 | Enterococcus faecium | broth dilution |  | 24 h | > 32 µg/mL |
| O=C(O)c1cccc(-n2c(/C=C/c3ccc(Cl)cc3)nc3ccncc3c2=O)c1 | Enterococcus faecium | broth dilution | NCTC7171 |  | > 128 µg/mL |
| CC(C)Oc1c(NC(=O)c2ccc(NC(=O)c3ccc(NC(=O)[C@H](CC(N)=O)NC(=O)c4ccc(NC(=O)c5ccc(C#N)s5)cc4)cc3)c(OC(C)C)c2O)ccc(C(=O)O)c1O | Citrobacter freundii |  | DSM30039 |  | 0.5 µg/mL (≈ 0.561 µM) |
| O=C(O)c1cn(C2CC2)c2cc(N3CCNCC3)c(F)cc2c1=O | Mycobacterium intracellulare | broth dilution | ATCC23068 |  | 0.63 µg/mL (≈ 1.9 µM) |
| CC(C)Oc1c(NC(=O)c2ccc(NC(=O)[C@H](CC(N)=O)NC(=O)c3ccc(NC(=O)c4ccc(C#N)cn4)cc3)cc2)ccc(C(=O)Nc2ccc(C(=O)O)cc2)c1O | Citrobacter freundii |  | DSM30039 |  | ≤ 0.03 µg/mL |
| CC(C)Nc1cccc(-n2c(/C=C/c3ccc(C#N)cc3)nc3ccccc3c2=O)c1 | Enterococcus faecium | broth dilution | NCTC7171 |  | > 128 µg/mL |
| O=C(O)CCc1ccccc1Oc1ccc(-c2noc(-c3ccc(O)cc3)n2)cc1 | Enterococcus faecium | broth dilution |  | 24 h | > 32 µg/mL |
| O=C(O)c1cccc(-n2c(/C=C/c3ccc(C#CCO)cc3)nc3ccccc3c2=O)c1 | Enterococcus faecium | broth dilution | NCTC7171 |  | > 128 µg/mL |
| O=C(O)Cc1ccccc1Oc1ccc(-c2noc(-c3ccc(O)cc3)n2)cc1 | Enterococcus faecium | broth dilution |  | 24 h | > 32 µg/mL |
| O=C(O)c1cccc(-n2c(/C=C/c3ccc(F)c(F)c3)nc3ccccc3c2=O)c1 | Enterococcus faecium | broth dilution | NCTC7171 |  | > 128 µg/mL |
| CC(C)Oc1c(NC(=O)c2ccc(NC(=O)[C@H](CC(N)=O)NC(=O)c3ccc(NC(=O)c4ccc(C#N)s4)cc3)cc2)ccc(C(=O)Nc2ccc(C(=O)O)cc2)c1O | Citrobacter freundii |  | DSM30039 |  | ≤ 0.03 µg/mL |
